# Compound activity from PubChem.
# HNF4A DNA FP: change in binding of human HNF4A to DNA, primary screen, biochemical, fluorescence polarization, FITC-DNA; Hepatocyte nuclear factor 4-alpha (Homo sapiens), P41235; 1 h; activity change, % at 10 µM; 360,000 tested, 0.3% active; in the data active = activity change above about 30%, passing the limit was not always enough
# Target sequence (P41235 whole entry, looked up): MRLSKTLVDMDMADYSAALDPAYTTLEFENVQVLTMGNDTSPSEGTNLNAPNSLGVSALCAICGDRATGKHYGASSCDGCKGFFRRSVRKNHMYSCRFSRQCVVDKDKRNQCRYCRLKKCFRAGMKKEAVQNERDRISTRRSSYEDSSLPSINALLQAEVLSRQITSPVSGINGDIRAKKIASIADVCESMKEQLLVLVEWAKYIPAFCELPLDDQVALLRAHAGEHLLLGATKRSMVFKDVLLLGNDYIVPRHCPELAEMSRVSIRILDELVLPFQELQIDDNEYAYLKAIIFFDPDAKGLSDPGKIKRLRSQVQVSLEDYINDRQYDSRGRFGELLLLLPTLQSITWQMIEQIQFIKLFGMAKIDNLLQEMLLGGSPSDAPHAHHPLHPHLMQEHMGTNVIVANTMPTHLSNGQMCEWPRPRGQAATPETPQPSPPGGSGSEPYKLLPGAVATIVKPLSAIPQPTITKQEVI
# CSN deneddyl inh: inhibitors of CSN-mediated cullin deneddylation, primary screen, biochemical, fluorescence polarization, uHTS; AID 651999, 2013; Purified CSN, SCF-Nedd8-OG deneddylation; inhibition, % at 12.5 µM; COP9 signalosome complex subunit 5 (Homo sapiens), Q92905; 360,000 tested, 0.38% active;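 active = pattern-corrected inhibition above about 35%, with an unprinted fluorescence ratio check between 0.5 and 1.5, limit read from the data, passing the limit was not always enough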;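 note: 0% = enzyme with substrate and 100% = substrate without enzyme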
#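 Material: human Csn5 produced in HEK293T cells; Input: enzyme 0.24 nM; Reagent: SCFSkp2-Nedd8OG substrate at 10 nM final; Dosing: 12.5 µM compound; Incubation: 90 min reaction at room temperature; Detection: fluorescence polarization of the substrate; Evaluation: % inhibition of substrate cleavage by Csn5; Control set: substrate-only high control, full reaction low control.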
# Rpn11 inh: Rpn11 (PSMD14) deubiquitinase inhibitors, primary screen, biochemical, fluorescence polarization, uHTS; human 26S proteasome, Ub4-pepOG fluorescence polarization; 20S core pre-blocked with epoxomicin; 26S proteasome non-ATPase regulatory subunit 14 (Homo sapiens), O00487; inhibition, % at 20 µM; 360,000 tested, 0.59% active;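 active = inhibition at 20 µM, scaled to each plate's controls, above about 33%, limit read from the data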
# Myeloid diff MLP: induction of myeloid progenitor differentiation, primary screen, cell-based, flow cytometry, MLPCN library; AID 624256, 2012; ER-HoxA9 myeloid progenitors, lysozyme-GFP differentiation; calls only at 10 µM; 360,000 tested, 1% active;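 active = normalized GFP-positive differentiation at or above the plate's own cutoff, the solvent-only control mean plus 3 SD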;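 note: cells exposed to compound for four days before flow analysis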
# TPT1 inhibitor: Candida albicans TPT1 enzyme inhibitors, primary screen, biochemical, fluorescence polarization; 300,000 tested, 0.81% active; inhibition, % at 5 µM; recombinant caTPT1, FP RNA substrate dephosphorylation; tRNA 2'-phosphotransferase TPT1 (Candida albicans SC5314);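 active = inhibition above the mean of all tested compounds plus 3 SD, set per screening campaign, cut at about 24% in these data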;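 note: plate controls were DMSO alone for no effect and ferristatin control at 100 nM for full effect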
# Myeloid diff CP1: inducers of myeloid progenitor differentiation, confirmation, cell-based, GFP/Mac1 flow cytometry, cherry pick 01; AID 651706, 2012; ER-HoxA9 myeloid progenitors, GFP/Mac1 double-positive flow; calls only; 2,300 tested, 2% active; shares compounds with Myeloid diff MLP;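 active = share of green or green-and-red cells above 9 and 9% in run 1 or 4 and 3% in run 2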
# GFP autofluor: counter-screen for myeloid differentiation promoters: compound fluorescence | shares compounds with Myeloid diff MLP | ER-HoxA9 myeloid progenitors, no estrogen, GFP autofluorescence flow cytometry; vehicle wells 0%, positive control 100% | fluorescence response, % (concentration not given with the values) | 2,300 tested, 7.4% active | AID 651707;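 active = over 5% cells positive for green fluorescent reporter, or over 2% positive for both it and APC stain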;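 note: range taken on the double positive population between DMSO and positive control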
# The depositor's hits bear a star; i = inactive; / = not tested or not shown; + = active, no number. Sampled rows, rich in hits. Any-hit rate of the full collection: about 2.3%.
SMILES,HNF4A DNA FP,CSN deneddyl inh,Rpn11 inh,Myeloid diff MLP,TPT1 inhibitor,Myeloid diff CP1,GFP autofluor
CCOc1ncccc1C(=O)NCc1ccccc1,/,/,/,/,3.8,/,/
CC(C)CC(c1nnnn1C1CCCC1)N1CCN(C(=O)c2ccco2)CC1 (stereo not drawn),2.7,-4.5,4.4,+,0.7,i,0.4
COC(=O)c1cccc(CN2C(=O)C(C)Sc3cc(Cl)ccc32)c1 (stereo not drawn),-5.1,0.5,-1.8,i,/,/,/
O=C(Nc1ccc(Cl)cn1)c1cccc(S(=O)(=O)N2CCCC2)c1,-2.8,3.0,0.1,i,-2.9,/,/
COc1ccc(C2=NN(C(=O)CSc3nnc(-c4ccccc4F)o3)C(c3ccco3)C2)cc1 (stereo not drawn),-2.2,-7.5,2.9,i,3.4,i,0.0
CN1CCN(Cc2nc(Cc3cccc(F)c3)no2)CC1c1ccccc1 (stereo not drawn),0.0,-6.2,-9.3,i,1.5,/,/
O=C(NC1CCC1)C1CCC(=O)N(Cc2ccc(Cl)cc2)C1 (stereo not drawn),3.7,4.3,-12.1,i,/,/,/
COc1ccc2c(c1)C(=O)N1[C@H]3c4cc(C)ccc4OC[C@@H]3[C@H](c3ccccc3)[C@]1(C)C(=O)N2,-0.2,-3.5,-18.9,+,0.4,i,0.0
CCOC(=O)CC1C(=O)NCCN1S(=O)(=O)c1ccc(Cl)cc1 (stereo not drawn),-6.5,2.2,3.8,+,-0.6,i,0.0
N#C/C(=C\c1cc(Cl)cc(Cl)c1O)C(=O)NC1CCCCC1,-4.0,-4.7,17.3,i,4.9,i,0.3
COc1ccc(NC(=O)N2CCN(CCC#N)CC2)cc1,-1.9,-4.8,-0.8,i,-4.1,i,0.5
COc1cc(CN2C[C@@H](CO)O[C@@H](n3cnc4c(NCC(C)C)ncnc43)C2)cc(OC)c1OC,4.9,-2.0,-5.0,i,/,/,/
Cc1ccnc(NC(=O)c2ccc([N+](=O)[O-])o2)c1,-1.7,0.2,-2.8,+,-6.4,i,0.6
CN1CCN(Cc2nc(Cc3ccccc3)no2)CC1c1ccccc1 (stereo not drawn),6.8,0.4,-12.9,i,0.1,i,0.0
CCOC(=O)Cc1csc(NS(C)(=O)=O)n1,-4.1,5.1,-9.0,i,-0.7,i,0.0
Cc1noc(C)c1C(=O)NC1=NCCS1,-1.1,-1.6,-0.9,i,-0.8,/,/
CC(C)CC(=O)Nc1ccc(C(=O)NNC(=O)C(c2ccccc2)c2ccccc2)cc1,-4.6,-6.1,-5.6,i,2.2,i,0.0
CCN(c1ccc(OC)cc1)S(=O)(=O)N1CCCC(C(=O)NCc2ccc(OC(C)C)cc2)C1 (stereo not drawn),2.3,-1.2,3.7,i,/,/,/
CN1CCN(S(=O)(=O)c2ccc(NC(=S)NC(=O)c3ccccc3)cc2)CC1,2.3,-1.8,4.2,+,-4.3,i,0.0
CCOC(=O)C1=NN(C(=O)c2ccccc2)C(O)(c2ccc(C)cc2)C1 (stereo not drawn),4.3,-0.9,0.5,i,-3.5,/,/
COc1ccc(-n2c(SCC(N)=O)nnc2-c2ccc(NS(=O)(=O)c3ccc(C)cc3)cc2)cc1,6.8,-2.2,9.1,+,1.6,i,0.3
COc1ccc(NC(=O)C[C@H]2C(=O)N(c3ccc(Br)cc3)C[C@@H]2CSC)cc1,-1.9,-0.3,4.4,i,/,i,1.1
CSc1ccc(CN2CCC(C)(Oc3ccc(C(C)=O)cc3)C2)cc1 (stereo not drawn),2.8,1.0,3.5,i,/,/,/
COc1ccc(C(=O)C[C@@H]2OC[C@H](Cc3ccccc3)N2S(=O)(=O)c2ccc(C)cc2)cc1OC,-2.2,-1.5,/,i,/,/,/
Cc1ccc(NS(=O)(=O)c2ccc(NC(=O)CSc3ccc(Cl)cc3)cc2)c(C)c1,0.3,3.6,4.2,i,1.1,/,/
SMILES,HNF4A DNA FP,CSN deneddyl inh,Rpn11 inh,Myeloid diff MLP,TPT1 inhibitor,Myeloid diff CP1,GFP autofluor
CN(CC(=O)Nc1ccc(F)cc1)C(=O)CSc1nnc(Cc2ccccc2)o1,0.8,-5.2,0.4,i,/,/,/
COc1ccccc1N1C(=O)CC(N(O)c2ccccc2)C1=O (stereo not drawn),5.6,2.8,-1.4,i,0.8,/,/
COc1ccc(Cn2c(=O)c3[nH]cnc3n(-c3ccccc3C)c2=O)cc1,-1.8,-2.0,-3.2,i,-3.4,i,1.9
Cn1nccc1C(=O)Nc1sc2c(c1C(N)=O)CCCC2,0.2,2.3,1.6,i,-2.3,i,0.0
CCC(=O)Nc1cccc(C(=O)/C=C/c2ccccc2)c1,2.6,17.1,-0.2,i,1.4,i,2.7
C#CCOCCOCCOCCNc1nc(N2CCOCC2)nc(N2CCN(C(=O)[C@H]([C@@H](C)CC)n3cc(CCCCN)nn3)CC2)n1,3.1,1.1,-0.9,+,-0.5,i,1.1
COc1cc(C(=O)OC(C)C(=O)N2CCCC2)cc2c1OCCO2 (stereo not drawn),1.5,-1.0,-0.6,i,/,i,0.0
CC1(C)CC(NC(=O)c2sc3cc(Cl)ccc3c2Cl)CC(C)(C)N1,1.6,-3.7,0.8,i,-5.5,i,0.5
COc1ccc(NC(=O)CCc2nnc3ccc(NCc4ccco4)nn23)cc1,1.5,0.2,-3.6,i,-2.3,/,/
Cc1ccccc1C(=O)Nc1nnc(S(=O)(=O)N2CCCCCC2)s1,2.5,3.2,0.3,i,-4.2,i,0.0
CCOC(=O)c1cnn(-c2cc(C)c3ccccc3n2)c1N,1.3,-5.2,-0.4,+,-2.2,i,0.7
CC1(C)CC(=O)C=C(Nc2ccc(C(=O)O)cc2)C1,0.2,1.6,2.3,+,-4.6,i,0.4
Cc1ccnc(S(=O)(=O)Cc2ccc([N+](=O)[O-])cc2)n1,6.9,5.7,-1.2,i,-1.1,i,0.0
O=C(NC1CCN(Cc2ccccc2)CC1)C1CCCN(c2nnc(-n3cccc3)s2)C1 (stereo not drawn),1.9,2.7,4.1,i,1.1,i,0.0
CN(C)c1ccc(C=c2c3ccccc3n3c2c2ccccc2[n+]3C)cc1,55.0,114.2,-24.5,/,/,/,/
O=C(Nc1ccon1)C1CCN(S(=O)(=O)c2cccs2)CC1,0.1,-4.2,0.9,i,-2.1,i,0.6
CCN(C(=O)CN1CCCc2cc(C)ccc21)c1c(N)n(Cc2ccccc2)c(=O)[nH]c1=O,-27.6,-40.7,-47.2,i,/,i,0.9
O=C1OC2C(O)COC23OC(O)CCC13O (stereo not drawn),-0.7,-0.3,-0.4,i,/,/,/
CCC[C@@H]1CCCO[C@@](C(=O)NCc2cc(C)n(C)n2)(C(F)(F)F)C1,-3.8,-0.2,-0.4,i,-2.6,/,/
